Source: PubChem BioAssay (several laboratories)
Rows were chosen to be rich in hits. Some 1.6% of all compounds tested hit in one or more screens of this group.
ARFGAP1 inh – inhibits rat ARF GTPase activating protein 1 | Arfgap1-stimulated ARF1 GTP hydrolysis, GDP FP detection | 360,000 tested, 0.26% active | inhibition, % at 16.5 µM;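 active = inhibition above a per-plate limit, mean inhibition of low control wells plus 3 SD, cut at about 25% in these data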
Target sequence (Q62848 1-136 limits assumed): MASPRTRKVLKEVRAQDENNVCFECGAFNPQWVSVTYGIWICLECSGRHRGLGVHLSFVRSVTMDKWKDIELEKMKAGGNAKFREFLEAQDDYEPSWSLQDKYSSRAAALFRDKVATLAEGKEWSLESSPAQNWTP
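Repeats: one replicate per compound; assay system: rat Arfgap1 catalytic domain, aa 1-136; times: enzyme reaction 120 min at 25 °C after 20 min preincubation; detection: FP of antibody-bound GDP Alexa 633 tracer, ex 620/em 688 nm; benchmarks: high control wells lacking Arfgap1, low control full reaction with DMSO; reagent: human ARF1(Δ1-17)-GTP substrate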
Cardio protect – modulators protecting cardiomyocytes from myocardial damage | H9c2 cardiomyocytes, H2O2 injury protection, ATPLite, 2 h | protection from H2O2 cell death, % at 20 µM | 360,000 tested, 0.63% active | AID 588492;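 active = compounds giving at least 50% protection of heart cells from peroxide-induced death in the single-dose screen, raw or plate-pattern-corrected value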
Neddyl block – blocks human cullin neddylation; 360,000 tested, 0.58% active; TR-FRET cullin neddylation, biochemical; inhibition, % at 25 µM; P61081+Q13564; in the data active = inhibition above about 36%
ASAP1 GAP inh – ASAP1 ArfGAP inhibition; 360,000 tested, 0.19% active; AID 624377; ASAP1-stimulated ARF1 GTP hydrolysis, GDP FP detection; Q9ULH1; inhibition, % at 16.5 µM; in the data active = inhibition above about 25%
Target sequence (Q9ULH1 325-724 limits assumed): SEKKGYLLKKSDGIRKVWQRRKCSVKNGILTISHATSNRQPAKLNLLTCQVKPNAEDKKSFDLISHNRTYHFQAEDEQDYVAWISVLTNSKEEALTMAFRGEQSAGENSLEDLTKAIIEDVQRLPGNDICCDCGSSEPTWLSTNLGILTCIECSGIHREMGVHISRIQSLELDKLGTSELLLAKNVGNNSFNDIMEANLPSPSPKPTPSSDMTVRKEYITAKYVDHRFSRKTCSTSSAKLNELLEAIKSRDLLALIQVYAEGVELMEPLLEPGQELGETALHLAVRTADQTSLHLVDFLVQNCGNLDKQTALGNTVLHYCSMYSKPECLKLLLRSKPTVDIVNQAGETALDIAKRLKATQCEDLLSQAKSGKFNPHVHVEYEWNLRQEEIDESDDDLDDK
Neddyl conf – cullin neddylation inhibition, confirmation. shares compounds with Neddyl block. TR-FRET cullin neddylation biochemical assay. calls only at 25 µM. 1,800 tested, 13% active; in the data active = inhibition above about 40%;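 also: neddylation substrate is the cullin 1 ring ligase complex with SKP2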
Of the large screens only hits and unclear results are named; the others gave an inactive call (follow-up assays come after a bar, where shown).

CCC(C)NC(=O)CN1c2cccc3cccc(c23)S1(=O)=O (stereo not drawn)	Neddyl block 42 | Neddyl conf inactive
O=C(NC1CCCCC1)N(CCO)Cc1cc2cc3c(cc2[nH]c1=O)OCCO3	Neddyl block 44 | Neddyl conf inactive
CC(O)(c1ccncc1)c1nc(-c2cccc(C(F)(F)F)c2)cs1 (stereo not drawn)	none
COc1ccc(OCC(=O)Nc2ccc3oc(-c4ccncc4)nc3c2)cc1	none
COc1cccc(/C=N/NC(=O)c2c(C)nc3ccc(Br)cn23)c1O	Cardio protect 58 (no result: ARFGAP1 inh, ASAP1 GAP inh)
COc1ccc(CNC(=O)C(c2ccco2)N(C(=O)c2snc(C(N)=O)c2N)c2ccccc2OC)cc1 (stereo not drawn)	Neddyl block 39.2
COc1cccc(-c2cnc3c(NC=O)cc(-c4ccc(S(C)(=O)=O)cc4)cn23)c1	none
O=C(c1cc(-c2ccco2)nc2ccccc12)N1CCCC(C(F)(F)F)C1 (stereo not drawn)	Neddyl block 60.3
CN(C)c1ccc(/C=N/NC(=O)C2CC2c2ccccc2)cc1 (stereo not drawn)	Neddyl block 53.8 | Neddyl conf active
O=C(O)c1ccccc1C(=O)Nc1ccc(Oc2cccc3ccccc23)cc1	none
O=C(Cn1nnc(-c2cc(C(F)(F)F)cc(C(F)(F)F)c2)n1)NNC(=S)Nc1ccc(Cl)cc1	Neddyl block 58.9 | Neddyl conf inactive
CCNC(=S)N(CCN(C)C)Cc1cc2cc3c(cc2[nH]c1=O)OCO3	Neddyl block 53
Nc1ccc2ccc(N)cc2c1	none (no result: Cardio protect, Neddyl block)
c1ccc(-c2oc3ncnc(NCCCN4CCOCC4)c3c2-c2ccccc2)cc1	Neddyl block 52 | Neddyl conf active
Cc1cc2n(n1)C(c1ccco1)Nc1ccccc1-2 (stereo not drawn)	none
Cc1cc(C(F)F)n2ncc(C(=O)N3CCc4ccccc4C3)c2n1	none
CCN1C(=O)/C(=C\c2nc3ccccc3c(=O)n2CC)c2ccccc21	none
FC(F)(F)c1cccc(-c2ccn3ncnc3n2)c1	Neddyl block 41 | Neddyl conf inactive
Cc1nnc(SCC(=O)NCc2cccs2)n1-c1ccccc1	none
Cc1ccc(-c2csc3ncn(Cc4ccc(C(=O)O)cc4)c(=O)c23)cc1C	none
CCCCOC(=O)c1cc(-c2ccc(/C=N/n3cnnc3)o2)ccc1Cl	none (not shown: Neddyl block)
O=C(N/N=C/c1cn(Cc2ccccc2)c2ccccc12)c1cc(O)cc(O)c1	Neddyl block 41.1 | Neddyl conf active
COc1cc2cc(C(=O)N/N=C/c3ccc(F)cc3)[nH]c2cc1OC	Neddyl block 39.7 | Neddyl conf inactive
O=C1c2ccccc2C(=O)N1/N=C/c1ccc(O)c(O)c1	Cardio protect 62.3
O=C(NCCc1ccc(Cl)cc1Cl)C1=CC=CN2CCS(=O)(=O)N=C12	Neddyl block 53.3 | Neddyl conf active
NC(=O)NC(=O)CN1c2cccc3cccc(c23)S1(=O)=O	none
COc1ccccc1OCC(=O)Nc1sc2c(c1C(=O)NCC1CCCO1)CCC2 (stereo not drawn)	Cardio protect 64
COc1ccccc1CNC(=O)c1ccc2nc(C)c(N(C)Cc3ccc(NC(C)=O)cc3)n2c1	none
CCCCN(CC)S(=O)(=O)c1ccc(C(=O)Nc2nnc(CSC)o2)cc1	none
CSc1nc2sc3c(c2c(=O)[nH]1)CCC3	Cardio protect 52
O=c1c2c3nc4ccccc4nc3n(/N=C/c3ccco3)c2ncn1CCC1=CCCCC1	none
CN1CCCCC(NC(=O)c2ccccn2)C1=O (stereo not drawn)	none (no result: Cardio protect, Neddyl block)
O=C(Nc1ccc2c(c1)OCCO2)C1C(c2ccccc2)=Nc2ccccc2N1C(=O)c1cccnc1 (stereo not drawn)	none (no result: Cardio protect)
Oc1ccc(/C=N/N2CCCCC2)cc1O	Cardio protect 68.6
Cc1sc(NC(=O)c2ccco2)c(C(c2ccccc2)N2CCC(C)CC2)c1C (stereo not drawn)	Neddyl block 45.0
O=C(Cc1ccc(Cl)cc1)NNC(=S)NC(=O)c1cccs1	Neddyl block 53 | Neddyl conf inactive
CC(=O)c1ccc(S(=O)(=O)N2CCN(C(=O)C(=O)c3cccc(C(F)(F)F)c3)CC2)cc1	none (no result: Cardio protect, Neddyl block)
COc1cc(C(=O)NNC(=S)NC(=O)c2ccc(F)cc2)cc(OC)c1OC	Neddyl block 35 | Neddyl conf inactive
Cc1nn(-c2ccccc2)c2[nH]c(=O)c(CNCc3ccc4c(c3)OCO4)cc12	none
C[C@@H]1CCCCO[C@@H](CN(C)C(=O)CCC(F)(F)F)[C@@H](C)CN([C@H](C)CO)C(=O)c2cc(NS(=O)(=O)c3cccs3)ccc2O1	none (no result: Cardio protect, Neddyl block)
COCCCNC(=S)N(CCCO)Cc1cc2cc3c(cc2[nH]c1=O)OCCO3	none
COc1cc(C(=O)Nc2ccc(NC(=O)c3cccc(Cl)c3)nc2)cc(OC)c1OC	Cardio protect 68.3
CC(=O)Nc1ccc(OCC(O)Cn2c3ccccc3c3ccccc32)cc1 (stereo not drawn)	none
O=C1OCCN1C(=O)[C@H]1[C@H](c2ccc(Cl)cc2)C(c2ccccc2)=NN1c1ccc(Br)cc1	none (not shown: Neddyl block)
COC(=O)C1=CN(c2ccc(Oc3ccccc3)cc2)C(N)=C(C#N)C1c1ccccc1 (stereo not drawn)	none (no result: Cardio protect)
CCC(C)Oc1cc(-c2ccnc(Nc3cccc(Cl)c3)n2)ccn1 (stereo not drawn)	none
O=c1c(Cl)c(N/N=C/c2ccc(Cl)cc2)cnn1-c1ccccc1	Neddyl block 42 | Neddyl conf inactive
C=CCNC(=O)/C(C#N)=C/c1c(N2CCCCCC2)nc2ccccn2c1=O	Neddyl block 48 | Neddyl conf inactive
O=C(O)CN(c1ccccn1)S(=O)(=O)c1ccccc1	Neddyl block 42.4 | Neddyl conf inactive
Cc1ccc(-c2c(C(=O)N/N=C/c3c[nH]c4ccccc34)nnn2-c2nonc2N)cc1	Neddyl block 49.4 | Neddyl conf inactive
CCOC(=O)c1ccc(Nc2ncnc3ccc(C)cc23)cc1	none (not shown: Neddyl block)
CCOc1ccc2[nH]c(C)c(CN3CCOCC3)c(=O)c2c1	none
O=C(O)c1ccc(NC(=O)c2ccc3c(c2)C(=O)N(CC2CCCO2)C3=O)cc1 (stereo not drawn)	none
Cn1c(=O)n(C)c2cc(S(=O)(=O)Nc3ccccc3C(=O)O)ccc21	Neddyl block 41.9 | Neddyl conf inactive
CS(=O)(=O)N(CC(=O)N/N=C/c1cccc2c1OCCO2)c1ccccc1Br	Neddyl block 45 | Neddyl conf active
Cc1ccc(S(=O)(=O)c2cc3c(=O)n4ccccc4nc3n(C)c2=N)cc1	Neddyl block 58 | Neddyl conf inactive
O=Nc1ccc(Cl)cn1	none (no result: Cardio protect, Neddyl block)
CCc1nc2ccc(C(=O)N(C)Cc3ccco3)cn2c1N(C)Cc1ccc(OC)cc1	none
COc1cccc(N=c2oc3ccc(OC)cc3cc2-c2nc3ccccc3[nH]2)c1	none
COc1cc2c(c3c1c(=O)c1ccccc1n3C)C=CC(C)(C)O2	none (no result: Cardio protect, Neddyl block)
O=C(CP(=O)(c1ccccc1)c1ccccc1)N/N=C/c1cc(Br)cc(Br)c1O	Cardio protect 71 (not shown: Neddyl block)
CC(C)S(=O)(=O)C1=NSC2=NC(=O)/C(=C\c3ccc(-c4cccc(C(=O)O)c4)o3)C(=N)N21	none
